Source: ChEMBL document CHEMBL4190234, “Design, synthesis and anticancer activity of new monastrol analogues bearing 1,3,4-oxadiazole moiety” (Eur J Med Chem, 2017)

Experiments:
Assay type in all cases: functional
[1] = tested on: CCRF-CEM; test: Growth inhibition of human CCRF-CEM cells at 10 uM incubated for 48 hrs by sulforhodamine B assay relative to control; conditions: read-out: GI
Procedure, shortened: (§1)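 Single-dose screen at 10 μM final: cells in RPMI 1640, 5% FBS, 2 mM L-glutamine, plated 5,000–40,000/well, preincubated 24 h at 37°C, 5% CO2; drug 48 h; adherent cells fixed with 10% TCA, suspension cells with 16% TCA; SRB stain, absorbance 515 nm; percentage growth versus untreated control, with time-zero plates.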

[2] = tested on: HL-60(TB); test: Growth inhibition of human HL-60(TB) cells at 10 uM incubated for 48 hrs by sulforhodamine B assay relative to control; conditions: HL-60, 48 h, read-out: GI
Procedure, shortened: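 Single dose of 10 µM in the NCI ~60-line panel. Cells grown in RPMI 1640 with 5% FBS and 2 mM L-glutamine, plated and pre-incubated 24 h, then exposed 48 h at 37°C under 5% CO2. Suspension cells fixed with TCA (16% final) and stained with sulforhodamine B, A515 read. Reported as percent growth versus untreated control and as GI%.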

[3] = tested on: MOLT-4; test: Growth inhibition of human MOLT4 cells at 10 uM incubated for 48 hrs by sulforhodamine B assay relative to control; conditions: MOLT-4, 48 h, read-out: GI; procedure, shortened: as §1
[4] = tested on: HOP-92; test: Growth inhibition of human HOP92 cells at 10 uM incubated for 48 hrs by sulforhodamine B assay relative to control; conditions: HOP-92, 48 h, read-out: GI; procedure, shortened: as §1
[5] = tested on: NCI-H322M; test: Growth inhibition of human NCI-H322M cells at 10 uM incubated for 48 hrs by sulforhodamine B assay relative to control; conditions: read-out: GI; procedure, shortened: as §1
[6] = tested on: NCI-H460; test: Growth inhibition of human NCI-H460 cells at 10 uM incubated for 48 hrs by sulforhodamine B assay relative to control; conditions: NCI-H460, 48 h, read-out: GI; procedure, shortened: as §1
[7] = tested on: NCI-H522; test: Growth inhibition of human NCI-H522 cells at 10 uM incubated for 48 hrs by sulforhodamine B assay relative to control; conditions: NCI-H522, 48 h, read-out: GI; procedure, shortened: as §1
[8] = tested on: COLO 205; test: Growth inhibition of human COLO205 cells at 10 uM incubated for 48 hrs by sulforhodamine B assay relative to control; conditions: COLO 205, 48 h, read-out: GI; procedure, shortened: as §1
[9] = tested on: HCC 2998; test: Growth inhibition of human HCC2998 cells at 10 uM incubated for 48 hrs by sulforhodamine B assay relative to control; conditions: HCC 2998, 48 h, read-out: GI; procedure, shortened: as §1
[10] = tested on: HCT-116; test: Growth inhibition of human HCT116 cells at 10 uM incubated for 48 hrs by sulforhodamine B assay relative to control; conditions: HCT-116, 48 h, read-out: GI; procedure, shortened: as §1
[11] = tested on: HCT-15; test: Growth inhibition of human HCT15 cells at 10 uM incubated for 48 hrs by sulforhodamine B assay relative to control; conditions: HCT-15, 48 h, read-out: GI; procedure, shortened: as §1
[12] = tested on: HT-29; test: Growth inhibition of human HT-29 cells at 10 uM incubated for 48 hrs by sulforhodamine B assay relative to control; conditions: HT-29, 48 h, read-out: GI; procedure, shortened: as §1
[13] = tested on: KM12; test: Growth inhibition of human KM12 cells at 10 uM incubated for 48 hrs by sulforhodamine B assay relative to control; conditions: KM12, 48 h, read-out: GI; procedure, shortened: as §1
[14] = tested on: SF-268; test: Growth inhibition of human SF268 cells at 10 uM incubated for 48 hrs by sulforhodamine B assay relative to control; conditions: SF-268, 48 h, read-out: GI
Procedure, shortened: (§2)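 NCI single-dose screen: cells grown in RPMI 1640 with 5% FBS and 2 mM L-glutamine, plated at 5,000–40,000 cells/well and preincubated 24 h at 37 °C, 5% CO2. Compounds taken from DMSO stock and tested at final 10 µM for 48 h. Cells fixed with TCA, stained with 0.4% SRB, absorbance read at 515 nm. Percentage growth calculated against untreated controls; controls held DMSO at the same dilution.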

[15] = tested on: SF-295; test: Growth inhibition of human SF295 cells at 10 uM incubated for 48 hrs by sulforhodamine B assay relative to control; conditions: SF-295, 48 h, read-out: GI; procedure, shortened: as §2
[16] = tested on: SNB-75; test: Growth inhibition of human SNB75 cells at 10 uM incubated for 48 hrs by sulforhodamine B assay relative to control; conditions: SNB-75, 48 h, read-out: GI; procedure, shortened: as §2
[17] = tested on: LOX IMVI; test: Growth inhibition of human LOXIMVI cells at 10 uM incubated for 48 hrs by sulforhodamine B assay relative to control; conditions: read-out: GI; procedure, shortened: as §1
[18] = tested on: M14; test: Growth inhibition of human M14 cells at 10 uM incubated for 48 hrs by sulforhodamine B assay relative to control; conditions: M14, 48 h, read-out: GI; procedure, shortened: as §1
[19] = tested on: MDA-MB-435; test: Growth inhibition of human MDA-MB-435 cells at 10 uM incubated for 48 hrs by sulforhodamine B assay relative to control; conditions: MDA-MB-435, 48 h, read-out: GI; procedure, shortened: as §1
[20] = tested on: SK-MEL-5; test: Growth inhibition of human SK-MEL-5 cells at 10 uM incubated for 48 hrs by sulforhodamine B assay relative to control; conditions: SK-MEL-5, 48 h, read-out: GI; procedure, shortened: as §2
[21] = tested on: IGROV-1; test: Growth inhibition of human IGROV1 cells at 10 uM incubated for 48 hrs by sulforhodamine B assay relative to control; conditions: IGROV-1, 48 h, read-out: GI; procedure, shortened: as §1
[22] = tested on: OVCAR-4; test: Growth inhibition of human OVCAR4 cells at 10 uM incubated for 48 hrs by sulforhodamine B assay relative to control; conditions: OVCAR-4, 48 h, read-out: GI; procedure, shortened: as §1
[23] = tested on: OVCAR-5; test: Growth inhibition of human OVCAR5 cells at 10 uM incubated for 48 hrs by sulforhodamine B assay relative to control; conditions: OVCAR-5, 48 h, read-out: GI; procedure, shortened: as §1
[24] = tested on: 786-0; test: Growth inhibition of human 786-0 cells at 10 uM incubated for 48 hrs by sulforhodamine B assay relative to control; conditions: 786-0, 48 h, read-out: GI; procedure, shortened: as §1
[25] = tested on: A498; test: Growth inhibition of human A498 cells at 10 uM incubated for 48 hrs by sulforhodamine B assay relative to control; conditions: A498, 48 h, read-out: GI; procedure, shortened: as §1
[26] = tested on: RXF 393; test: Growth inhibition of human RXF393 cells at 10 uM incubated for 48 hrs by sulforhodamine B assay relative to control; conditions: RXF 393, 48 h, read-out: GI; procedure, shortened: as §1
[27] = tested on: TK-10; test: Growth inhibition of human TK10 cells at 10 uM incubated for 48 hrs by sulforhodamine B assay relative to control; conditions: TK-10, 48 h, read-out: GI; procedure, shortened: as §2
[28] = tested on: UO-31; test: Growth inhibition of human UO31 cells at 10 uM incubated for 48 hrs by sulforhodamine B assay relative to control; conditions: UO-31, 48 h, read-out: GI; procedure, shortened: as §2
[29] = tested on: MCF7; test: Growth inhibition of human MCF7 cells at 10 uM incubated for 48 hrs by sulforhodamine B assay relative to control; conditions: MCF7, 48 h, read-out: GI; procedure, shortened: as §1
[30] = tested on: Hs-578T; test: Growth inhibition of human Hs 578T cells at 10 uM incubated for 48 hrs by sulforhodamine B assay relative to control; conditions: read-out: GI; procedure, shortened: as §1

| Compound | inhibition of growth at 10 µM [1] [%] | inhibition of growth at 10 µM [2] [%] | inhibition of growth at 10 µM [3] [%] | inhibition of growth at 10 µM [4] [%] | inhibition of growth at 10 µM [5] [%] | inhibition of growth at 10 µM [6] [%] | inhibition of growth at 10 µM [7] [%] | inhibition of growth at 10 µM [9] [%] | inhibition of growth at 10 µM [10] [%] | inhibition of growth at 10 µM [11] [%] | inhibition of growth at 10 µM [12] [%] | inhibition of growth at 10 µM [13] [%] | inhibition of growth at 10 µM [14] [%] | inhibition of growth at 10 µM [15] [%] | inhibition of growth at 10 µM [16] [%] | inhibition of growth at 10 µM [17] [%] | inhibition of growth at 10 µM [18] [%] | inhibition of growth at 10 µM [19] [%] | inhibition of growth at 10 µM [20] [%] | inhibition of growth at 10 µM [21] [%] | further results |
| --- | --- | --- | --- | --- | --- | --- | --- | --- | --- | --- | --- | --- | --- | --- | --- | --- | --- | --- | --- | --- | --- |
| CCOC(=O)C1=C(C)NC(SCc2nnc(-c3ccc(C)cc3)o2)=NC1c1ccc(F)cc1 (centres undefined) | 14.1 | 25.2 | 21.6 | 37 | 10.3 | < 10 | 22.4 | < 10 | 18.6 | 11.3 | 12.4 | < 10 | < 10 | 12.1 | 13.8 | < 10 | < 10 | < 10 | 14.5 | 13.9 | inhibition of growth at 10 µM [8]: < 10%; inhibition of growth at 10 µM [22]: < 10%; inhibition of growth at 10 µM [23]: < 10%; inhibition of growth at 10 µM [24]: 20.2%; inhibition of growth at 10 µM [25]: < 10%; inhibition of growth at 10 µM [26]: < 10%; inhibition of growth at 10 µM [27]: 28.4%; inhibition of growth at 10 µM [28]: < 10%; inhibition of growth at 10 µM [29]: 14%; inhibition of growth at 10 µM [30]: < 10% |
| CCOC(=O)C1=C(C)NC(SCc2nnc(-c3ccc(Cl)cc3)o2)=NC1c1ccc(Cl)cc1Cl (centres undefined) | 72.8 | 106 | 88.8 | 73.6 | 21.1 | 40.8 | 49.8 | 15.5 | 71.2 | 44.7 | 46.9 | 36.6 | 26.7 | 52.8 | 15.9 | 41.7 | 34.8 | 31 | 19.7 | 56.1 | inhibition of growth at 10 µM [22]: 47.3%; inhibition of growth at 10 µM [23]: 11%; inhibition of growth at 10 µM [24]: 34.8%; inhibition of growth at 10 µM [25]: 22.3%; inhibition of growth at 10 µM [26]: 56.6%; inhibition of growth at 10 µM [27]: 20.6%; inhibition of growth at 10 µM [28]: 62.8%; inhibition of growth at 10 µM [29]: 68%; inhibition of growth at 10 µM [30]: 32.9% |
| CCOC(=O)C1=C(C)NC(SCc2nnc(-c3ccc(Cl)cc3)o2)=NC1c1ccccc1 (centres undefined) | 12.4 | 38 | 31.3 | 40.1 | < 10 | < 10 | 54.1 | < 10 | 36.8 | 21.8 | 22.3 | 10.3 | < 10 | 23.4 | < 10 | 11.1 | 19.5 | < 10 | < 10 | < 10 | inhibition of growth at 10 µM [8]: 10.4%; inhibition of growth at 10 µM [22]: < 10%; inhibition of growth at 10 µM [23]: < 10%; inhibition of growth at 10 µM [24]: 31.4%; inhibition of growth at 10 µM [25]: < 10%; inhibition of growth at 10 µM [26]: < 10%; inhibition of growth at 10 µM [27]: 30.8%; inhibition of growth at 10 µM [28]: 19.4%; inhibition of growth at 10 µM [29]: 18.2%; inhibition of growth at 10 µM [30]: < 10% |
| COc1ccc(-c2nnc(CSC3=NC(c4ccc(F)cc4)C(C(C)=O)=C(C)N3)o2)cc1 (centres undefined) | 15.7 | 15.2 | 10.9 | 16.5 | < 10 | < 10 | 18 | < 10 | < 10 | < 10 | < 10 | < 10 | < 10 | < 10 | 17.3 | < 10 | 13.4 | < 10 | < 10 | < 10 | inhibition of growth at 10 µM [8]: < 10%; inhibition of growth at 10 µM [22]: 12.2%; inhibition of growth at 10 µM [23]: < 10%; inhibition of growth at 10 µM [24]: < 10%; inhibition of growth at 10 µM [25]: < 10%; inhibition of growth at 10 µM [26]: < 10%; inhibition of growth at 10 µM [27]: < 10%; inhibition of growth at 10 µM [28]: 29.7%; inhibition of growth at 10 µM [29]: 10.5%; inhibition of growth at 10 µM [30]: < 10% |
